Data set [1] in a line: Toxicity to brine shrimp larvae. The format is organism-based. Particulars: artemia salina, in vivo.
The next data set deals with A549. The experiment in a line: Cytotoxicity against human A549 cells after 7 days by MTT assay. The format is functional. Particulars: A549, 168 h, read-out: ED50 (the source's name). The essentials:
(§1)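 Seven-day in vitro MTT cytotoxicity assay run at the Purdue Cancer Center Cell Culture Laboratory to standard protocols. Lines: A-549 lung carcinoma, MCF-7 breast carcinoma, HT-29 colon adenocarcinoma, A-498 kidney carcinoma, PC-3 prostate adenocarcinoma, MIA PaCa-2 pancreatic carcinoma. Adriamycin served as positive control.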
A general note: Tetrazolium assays rely on reduction of a dye to a coloured formazan, in cell work by metabolically active cells.

A further data set relates to MCF7. The experiment in a line: Cytotoxicity against human MCF7 cells after 7 days by MTT assay. The format is functional. Particulars: MCF7, 168 h, read-out: ED50 (the source's name). The essentials: as §1
The test system of the next data set is HT-29. The experiment in a line: Cytotoxicity against human HT-29 cells after 7 days by MTT assay. The format is functional. Particulars: HT-29, 168 h, read-out: ED50 (the source's name). The essentials: as §1
In data set [2] the test system is A498. In words: Cytotoxicity against human A-498 cells after 7 days by MTT assay. The format is functional. Conditions: A498, 168 h, read-out: ED50 (the source's name). The essentials: as §1
The next data set has as its system PC-3. In words: Cytotoxicity against human PC-3 cells after 7 days by MTT assay. Conditions: PC-3, 168 h, read-out: ED50 (the source's name). The format is functional. The essentials: as §1
Data set [3] deals with MIA PaCa-2. The experiment in a line: Cytotoxicity against human MIA PaCa2 cells after 7 days by MTT assay. Particulars: MIA PaCa-2, 168 h, read-out: ED50 (the source's name). The format is functional. The essentials:
as §1

Data set [4] concerns A498. In words: Selectivity for human A498 cells over human HT29 cells. The format is functional.
For data set [5], the system named is MIA PaCa-2. In words: Selectivity for human A498 cells over human MIA PaCa2 cells. The format is functional.

Each structure is given as a SMILES string. In brackets after ≈: the same amount, converted by molar mass.

As to `CCCCCCCCCCCC[C@H](O)[C@@H]1CC[C@@H]([C@@H](O)CCCCCCCC(O)CC[C@@H](O)CC2=C[C@H](C)OC2=O)O1` (some centres undefined), in data set [1], the LC50 (usually the concentration lethal to half of the exposed cells or organisms) stood at 0.0125 µg/mL (≈ 0.0209 µM). Also, the EC50 was determined as 1.63 µg/mL (≈ 2.73 µM) in the data set on A549; 0.011 µg/mL (≈ 0.0184 µM) in the data set on MCF7; 0.001 µg/mL (≈ 0.00168 µM) in the data set with HT-29; 2.96 µg/mL (≈ 4.96 µM) with A498 [2]; 1.32 µg/mL (≈ 2.21 µM) with PC-3; 0.001 µg/mL (≈ 0.00168 µM) in the data set on MIA PaCa-2 [3]. The Selectivity ratio with A498 [4] and in the data set with MIA PaCa-2 [5] was 1000 throughout.

Turning to `CCCCCCCCCCCC[C@H](O)[C@@H]1CC[C@@H]([C@@H](O)CCCCCCCC(=O)CC[C@@H](O)CC2=C[C@H](C)OC2=O)O1` [ANNOCHERIN], the LC50 in data set [1] worked out at 0.137 µg/mL (≈ 0.23 µM). For the same compound, the EC50 with A549 came out at 1.67 µg/mL (≈ 2.81 µM); with MCF7, 0.308 µg/mL (≈ 0.518 µM); in the data set on HT-29, 3.54 µg/mL (≈ 5.95 µM); with A498 [2], 0.022 µg/mL (≈ 0.037 µM); in the data set with PC-3, 0.862 µg/mL (≈ 1.45 µM); in the data set on MIA PaCa-2 [3], 2.88 µg/mL (≈ 4.84 µM). Besides, the Selectivity ratio in the data set with A498 [4] was found to be 161; in the data set with MIA PaCa-2 [5] it was 131.

`COc1cccc2c1C(=O)c1c(O)c3c(c(O)c1C2=O)C[C@@](O)(C(=O)CO)C[C@@H]3O[C@H]1C[C@H](N)[C@H](O)[C@H](C)O1` [DOXORUBICIN]: the EC50 in the data set with A549 was determined as 0.0043 µg/mL (≈ 0.00791 µM); in the data set with MCF7, 0.129 µg/mL (≈ 0.237 µM); in the data set on HT-29 it was 0.0168 µg/mL (≈ 0.0309 µM); in the data set with A498 [2], 0.0156 µg/mL (≈ 0.0287 µM); with PC-3, 0.0499 µg/mL (≈ 0.0918 µM); in the data set with MIA PaCa-2 [3] it was 0.00101 µg/mL (≈ 0.00186 µM).

Values taken from ChEMBL document CHEMBL1144108, “Annocherin and (2,4)-cis- and trans-annocherinones, monotetrahydrofuran Annonaceous acetogenins with a C-7 carbonyl group from Annona cherimolia seeds” (J Nat Prod, 1999).
